Assay [1] deals with four prostate cancer cell lines (DU 145, PC-3, LNCaP, PPC-1). Briefly: SRB assay, average over prostate cancer cell lines and selectivity vs RH7777. Type of assay: cell-based, human. Particulars: for IC50: Homo sapiens, RH7777, read-out: Aver. (average IC50 of four prostate cells IC50s). The essentials: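 The control line was LPL receptor-negative RH7777 in DMEM/10% FBS. The prostate IC50s were averaged. Selectivity = IC50 in RH7777 divided by the average tumor-cell IC50.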

The subject of assay [2] is three melanoma cell lines (B16-F1, A375, WM-164). Briefly: SRB assay, average over melanoma cell lines and selectivity vs fibroblast. Type of assay: cell-based, human, mouse. Particulars: Fibroblast. On the technique in general: Sulforhodamine B stains cellular protein and so reports cell mass.
The mark [3] stands for this setting: read-out: Aver. (average IC50 of three melanoma cells IC50s).
[4] abbreviates: read-out: IC50 range over melanoma cell lines.

Where a name gives a salt, the structure may show the parent alone. Read-outs that look alike come from different tables or passages of the source.

On to `CCCCCCCCCCCCCCCCCCNC(=O)[C@@H]1CSC(c2cc(OC)c(OC)c(OC)c2)N1` (mixture of isomers) [Compound 3aa, (2RS,4R)-2-(3,4,5-Trimethoxy-phenyl)-thiazolidine-4-carboxylic acid octadecylamide], for which the “fold more potent than 1a against prostate cancer cells” value in assay [1] (from average IC50) is 2.4 fold.

In the case of `CCCCCCCCCCCCCCCCCCNC(=O)[C@@H]1CSC(c2ccc(OC)c(OC)c2)N1` (mixture of isomers) [Compound 3ba, (2RS,4R)-2-(3,4-Dimethoxy-phenyl)-thiazolidine-4-carboxylic acid octadecylamide], the IC50 worked out at 8 µM in assay [2] (setting [3]) and 3.2 µM in assay [1].

On to `CCCCCCCCC/C=C/CCCCCCCNC(=O)[C@@H]1CSC(c2ccc(OC)c(OC)c2)N1` (mixture of isomers) [Compound 3bc, (2RS,4R)-2-(3,4-Dimethoxy-phenyl)-thiazolidine-4-carboxylic acid (E)-octadec-8-enylamide], for which the IC50 in assay [1] was determined as 1.2 µM.

On to `CCCCCCCCCCCCCCCCNC(=O)[C@@H]1CSC(c2ccccc2OC)N1` (mixture of isomers) [Compound 3ca, (2RS,4R)-2-(2-Methoxy-phenyl)-thiazolidine-4-carboxylic acid hexadecylamide], for which the IC50 in assay [2] (setting [3]) was determined as 3.2 µM; in assay [1], 4.8 µM.

Consider `CCCCCCCCCCCCCCCCNC(=O)[C@@H]1CSC(c2cccc(OC)c2)N1` (mixture of isomers) [Compound 3da, (2RS,4R)-2-(3-Methoxy-phenyl)-thiazolidine-4-carboxylic acid hexadecylamide], for which the IC50 in assay [2] (setting [3]) came out at 2 µM; in assay [1], 0.7 µM.

Regarding `CCCCCCCCCCCCCCCCNC(=O)[C@@H]1CSC(c2ccc(OC)cc2)N1` (mixture of isomers) [Compound 3ea, (2RS,4R)-2-(4-Methoxy-phenyl)-thiazolidine-4-carboxylic acid hexadecylamide], the IC50 in assay [2] (setting [3]) and in assay [1] was 1.6 µM in each case.

With `CCCCCCCCCCCCCCCCNC(=O)[C@@H]1CSC(c2ccc(N(C)C)cc2)N1` (mixture of isomers) [Compound 3fa, (2RS,4R)-2-(4-Dimethylamino-phenyl)-thiazolidine-4-carboxylic acid hexadecylamide], the IC50 in assay [1] was 2.8 µM.

On to `CCCCCCCCCCCCCCCCNC(=O)[C@@H]1CSC(c2ccccc2NC(C)=O)N1` (mixture of isomers) [Compound 3ga, (2RS,4R)-2-(2-Acetylamino-phenyl)-thiazolidine-4-carboxylic acid hexadecylamide], for which the IC50 in assay [2] (setting [3]) came to 7.1 µM; in assay [1], 3 µM.

For `CC(=O)Nc1ccc(C2N[C@H](C(=O)NC34CC5CC(CC(C5)C3)C4)CS2)cc1` (mixture of isomers) [Compound 3ib, (2RS,4R)-2-(4-Acetylamino-phenyl)-thiazolidine-4-carboxylic acid adamantan-1-ylamide], in assay [2] (setting [3]), the concentration for half-maximal inhibition (IC50) is 120 µM.

Take `CC(=O)Nc1ccc(C2N[C@H](C(=O)NC3C4CC5CC(C4)CC3C5)CS2)cc1` (mixture of isomers) [Compound 3ic, (2RS,4R)-2-(4-Acetylamino-phenyl)-thiazolidine-4-carboxylic acid adamantan-2-ylamide]: the IC50 in assay [2] (setting [3]) stood at 79.5 µM.

Turning to `CC(=O)Nc1ccc(C2N[C@H](C(=O)Nc3ccc(-c4ccccc4)cc3)CS2)cc1` (mixture of isomers) [Compound 3if, (2RS,4R)-2-(4-Acetylamino-phenyl)-thiazolidine-4-carboxylic acid biphenyl-4-ylamide], in assay [2] (setting [3]), the IC50 came out at 5.3 µM.

With `CCCCCCCCC#CCCCCCCCCCNC(=O)[C@@H]1CSC(c2ccc(NC(C)=O)cc2)N1` (mixture of isomers) [Compound 3ii, (2RS,4R)-2-(4-Acetylamino-phenyl)-thiazolidine-4-carboxylic acid nonadec-10-ynylamide], the IC50 in assay [1] turned out to be 1.7 µM.

`CCCCCCCCCCCCCCCCNC(=O)[C@@H]1CSC(c2ccccc2)N1` (mixture of isomers) [Compound 3ja, (2RS,4R)-2-Phenyl-thiazolidine-4-carboxylic acid hexadecylamide]: the concentration for half-maximal inhibition (IC50) in assay [2] (setting [4]) is 0.7 to 2.1 µM.

As to `CCCCCCCCC/C=C\CCCCCCCNC(=O)[C@@H]1CSC(c2ccccc2)N1` (mixture of isomers) [Compound 3jb, (2RS,4R)-2-Phenyl-thiazolidine-4-carboxylic acid (Z)-octadec-8-enylamide], the values for the IC50 in assay [2] (setting [3]) and in assay [1] were 4.4 µM and 1.7 µM, respectively.

`CCCCCCCCCCCCCCCCOC(=O)[C@@H]1CSC(c2ccc(NC(C)=O)cc2)N1` (mixture of isomers) [Compound 5, (2RS,4R)-2-(4-Acetylamino-phenyl)-thiazolidine-4-carboxylic acid hexadecyl ester]: in assay [2] (setting [3]), the IC50 turned out to be 29.5 µM.

As for `CCCCCCCCCCCCCCCCNC[C@@H]1CSC(c2ccccc2)N1` (mixture of isomers) [Compound 8a, (2RS,4R)-Hexadecyl-(2-phenyl-thiazolidin-4-ylmethyl)-amine hydrochloride], the IC50 in assay [2] (setting [3]) was 7.5 µM.

On to `CCCCCCCCCCCCCCCCNC(=O)[C@@H]1CSC(c2ccc(N)cc2)N1` (mixture of isomers) [Compound 13b, (2RS,4R)-2-(4-Amino-phenyl)-thiazolidine-4-carboxylic acid hexadecylamide], for which, in assay [1], the IC50 is 1.8 µM.

For the compound `CCCCCCCCCCCCCCCCNC(=O)[C@@H]1CSC(c2ccc(NS(C)(=O)=O)cc2)N1` (mixture of isomers) [Compound 15a, (2RS,4R)-2-(4-Methanesulfonylaminophenyl)-thiazolidine-4-carboxylic acid hexadecylamide], the results for the IC50 in assay [2] (setting [3]) and in assay [2] (setting [4]) were 60.9 µM and 5.7 to 114 µM, respectively.

Take `CCCCCCCCCCCCCCCCNC(=O)[C@@H]1CSC(c2ccc(NC(N)=O)cc2)N1` (mixture of isomers) [Compound 15c, (2RS,4R)-2-(4-Ureido-phenyl)-thiazolidine-4-carboxylic acid hexadecylamide]: the IC50 in assay [2] (setting [3]) came to 3.9 µM; in assay [1] it was 2 µM.

In the case of `CCCCCCCCC/C=C\CCCCCCCNC(=O)[C@@H]1CSC(c2cc(OC)c(OC)c(OC)c2)N1` (stereo partly drawn) [Compound 3ab, (2RS,4R)-2-(3,4,5-Trimethoxy-phenyl)-thiazolidine-4-carboxylic acid octadec-8-cis-enylamide], the IC50 amounted to 2.8 µM in assay [2] (setting [3]) and 1 µM in assay [1].

Regarding `CCCCCCCCC/C=C/CCCCCCCNC(=O)[C@@H]1CSC(c2cc(OC)c(OC)c(OC)c2)N1` (stereo partly drawn) [Compound 3ac, (2RS,4R)-2-(3,4,5-Trimethoxy-phenyl)-thiazolidine-4-carboxylic acid octadec-8-trans-enylamide], the concentration for half-maximal inhibition (IC50) amounted to 2 µM in assay [2] (setting [3]) and 0.8 µM in assay [1].

Turning to `CC(=O)Nc1ccc(C2N[C@H](C(=O)Nc3ccc4cc5ccccc5cc4c3)CS2)cc1` (stereo partly drawn) [Compound 3ie], the values for the IC50 in assay [2] (setting [3]) and in assay [1] were 3.4 µM and 1 µM, respectively.

In the case of `CCCCCCCCCCCCCCCCNC(=O)[C@@H](N)CSC` [Compound 16a, (2R)-2-Amino-N-hexadecyl-3-methylsulfanyl-propion-amide], the IC50 in assay [2] (setting [4]) fell in the range of 12.9 to 14.4 µM.

Consider `CCCCCCCCCCCCCCCCNC(=O)[C@@H](N)CSCc1ccccc1` [Compound 16c, (2R)-2-Amino-3-benzylsulfanyl-N-hexadecyl-propionamide], for which, in assay [2] (setting [4]), the half-inhibitory concentration (IC50) is 12.8 to 15.1 µM.

Take `CCCCCCCCCCCCCCCCNC(=O)CNCc1ccc(NC(C)=O)cc1` [Compound 16d, 2-(4-Acetylamino-benzylamino)-N-hexadecyl-acetamide]: in assay [2] (setting [4]), the IC50 was in the range of 10.2 to 11.9 µM.

A word on the IC50: it is the concentration that gives 50% inhibition.

The values are drawn from publication PMC6675461 (Bioorganic & medicinal chemistry, 2009).
